# Laboratory results: PubChem BioAssay
# Calls of active or inactive are those of the source.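 The calls were made as follows, unless noted: active = visual image review flags a hit and inhibition of aggregation exceeds 20%; inconclusive = visual hit but inhibition at or below 20%; inactive = no hit on visual image review.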
# Experiments:
# [1] = inhibitors of TNFa-induced NFkB p65 translocation, primary screen, imaging, HUVEC, MLSMR starter and 10KST1 sets (AID 438;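 active = inhibition above 20% together with a positive visual image hit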;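 also: compound added about 3h40 before a 20 min TNFalpha stimulation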;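 as to inhibition: signal is the nuclear over cytoplasmic p65 intensity ratio per well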); conditions: HUVEC TNFa-induced p65 nuclear translocation; cell count: measured here: nuclei count (cytotoxicity indicator), at 2.08 µM; inhibition: at 2 µM, stronger effect = higher value, 0% TNFa-plus-vehicle, 100% no-TNFa wells
# [2] = inhibitors of mutant huntingtin aggregation, primary screen, imaging, exon1htt(103Q)mCFP cells, high-content imaging (AID 483); conditions: exon1htt(103Q)mCFP cell line, aggregate imaging, at 2 µM; inhibition of aggregation: stronger effect = higher value; nuclei count: measured here: cell count, toxicity;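 also: compound exposure lasted 3 days before fixation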;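 as to nuclei count: percent of the per-plate median nuclei count of sample wells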
# [3] = inhibitors of E-selectin induction by TNFa, primary screen, imaging, HUVEC, immunofluorescence, MLSMR starter and 10KST1 sets (AID 487;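 active = visually confirmed hit in the image check and inhibition above 20%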;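 as to inhibition: signal is fraction of cell area covered by stained E-selectin grains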;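 as to nuclei count: 100% = median nuclei count of all wells on the same plate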); conditions: HUVEC TNFalpha-induced E-selectin immunofluorescence imaging, at 2 µM; inhibition: stronger effect = higher value; nuclei count: measured here: cell number, toxicity
# [4] = target: Voltage-gated potassium channel subunit beta-2 (Rattus norvegicus) (UniProt P62483); test: KvBeta enzyme negative modulators, primary screen, biochemical, NADPH fluorescence (AID 622;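 active = fluorescence slope higher than the sample average by over 3 SD, cut at about -0.22 in these data, passing the limit was not always enough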;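 also: slope of raw intensity against log time taken from 70 to 1610 s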); conditions: recombinant KvBeta, 4-cyanobenzaldehyde reduction, at 10 µM, stronger effect = higher value
# Voltage-gated potassium channel subunit beta-2 (Rattus norvegicus), sequence (P62483 whole entry, looked up): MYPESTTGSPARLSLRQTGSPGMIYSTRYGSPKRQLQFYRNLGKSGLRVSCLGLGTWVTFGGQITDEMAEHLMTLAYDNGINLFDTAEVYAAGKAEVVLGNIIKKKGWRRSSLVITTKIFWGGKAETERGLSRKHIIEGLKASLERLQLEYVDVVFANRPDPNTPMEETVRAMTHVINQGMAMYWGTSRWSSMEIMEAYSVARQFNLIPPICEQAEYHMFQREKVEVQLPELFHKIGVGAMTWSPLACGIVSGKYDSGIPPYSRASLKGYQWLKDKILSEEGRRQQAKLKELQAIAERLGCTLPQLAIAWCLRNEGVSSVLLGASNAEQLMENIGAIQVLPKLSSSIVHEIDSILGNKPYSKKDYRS
# [5] = target: Voltage-gated potassium channel subunit beta-2 (Rattus norvegicus) (UniProt P62483); test: KvBeta positive modulators, primary screen, biochemical, NADPH fluorescence (AID 623;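 active = NADPH fluorescence slope more negative than the mean of all samples by about 3 SD, 99.7% confidence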;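 also: fluorescence intensity change per second fitted from 20 to 320 s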); conditions: Recombinant KvBeta, NADPH fluorescence decrease slope, 10 min; at 10 µM; stronger effect = lower value
# [6] = target: Muscarinic acetylcholine receptor M4 (Homo sapiens) (UniProt P08173); test: compounds altering M4/GIRK thallium flux, either direction, primary screen, M4 allosteric agonist project, cell-based, HEK293 M4/GIRK, BTC-AM (AID 625;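 active = fluorescence slope after compound addition differing from the mean of all tested samples at 99.7% confidence, mostly higher but some lower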;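 also: thallium influx through GIRK channels coupled to M4 in HEK293 cells with BTC-AM dye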); conditions: at 10 µM, actives lie on both sides
# Muscarinic acetylcholine receptor M4 (Homo sapiens), sequence (P08173 whole entry, looked up): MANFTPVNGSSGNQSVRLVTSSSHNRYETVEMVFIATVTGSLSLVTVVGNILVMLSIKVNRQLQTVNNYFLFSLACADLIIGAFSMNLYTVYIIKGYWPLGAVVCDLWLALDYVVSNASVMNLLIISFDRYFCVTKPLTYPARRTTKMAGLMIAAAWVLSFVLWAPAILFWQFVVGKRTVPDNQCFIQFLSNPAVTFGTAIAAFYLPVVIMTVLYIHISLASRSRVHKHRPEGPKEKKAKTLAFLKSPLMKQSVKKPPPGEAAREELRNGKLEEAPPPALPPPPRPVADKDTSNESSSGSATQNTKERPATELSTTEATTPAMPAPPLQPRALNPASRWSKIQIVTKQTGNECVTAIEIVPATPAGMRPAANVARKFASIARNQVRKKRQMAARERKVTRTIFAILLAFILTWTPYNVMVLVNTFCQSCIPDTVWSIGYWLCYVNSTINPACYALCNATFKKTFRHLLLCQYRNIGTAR
# Summary of the method: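 Material: HEK293 cells with M4 receptor and GIRK channels; Times: cells overnight at 37 °C, BTC-AM loading 1 h, reads 2 min total; Technique: kinetic BTC-AM fluorescence sampled at 1 Hz, 10 s pre-addition baseline; Read-out basis: slope over 15–24 s of trace normalized to starting intensity; Controls: carbachol positive, DMSO negative.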
# [7] = inhibitors of Sendai virus-induced IRF3 signaling, primary screen, TLR/RLR signaling modifier project, cell-based, Sendai virus stimulus, luciferase, 10K MLSCN set (AID 602276;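 active = inhibition at or above 50% at 10 µM; inactive = inhibition below 50%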;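 also: firefly luciferase from ISG56 promoter only with Renilla not read in this screen; 0% = Sendai virus plus DMSO and 100% = medium plus DMSO without virus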); conditions: HEK293 RL24 IRF3 luciferase reporter, at 10 µM, stronger effect = higher value
# [8] = inhibitors of poly I:C-induced TLR3 signaling, primary screen, cell-based, poly I:C stimulus, luciferase, 10K MLSCN set (AID 602277;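 active = inhibition of the reporter signal at or above 50%; inactive = inhibition below 50%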); conditions: HEK293-TLR3 RL24 IRF3 luciferase reporter, at 10 µM, stronger effect = higher value
Compound,cell count [1],inhibition [1],inhibition of aggregation [2],nuclei count [2] [%],inhibition [3],nuclei count [3] [%],fluorescence slope [4],NADPH fluorescence slope [5],fluorescence slope [6],inhibition [7],inhibition [8]
O=C(NC1CC2CCC1C2)c1ccc(CN2CCOCC2)cc1 (configuration not stated),362,6.1% (inactive),4.3% (inactive),91.8,-7.2% (inactive),99.5,-0.466 (inactive),-5.1e-05 (inactive),0.0046 (inactive),-25.1% (inactive),-53.4% (inactive)
Cc1nnc(N(Cc2ccco2)C(=O)c2cccc(C#N)c2)s1,428,7.3% (inactive),9.6% (inactive),101,11.7% (inactive),111,-0.569 (inactive),-1.4e-05 (inactive),0.00607 (inactive),-0.114% (inactive),5.23% (inactive)
COc1ccccc1NC(=O)C1=C(C)Nc2ncnn2C1c1ccc(C)o1 (configuration not stated),355,14.6% (inactive),24.5% (inactive),90.6,56.5% (inactive),85.1,-0.554 (inactive),-0.000118 (inactive),0.00338 (inactive),19.9% (inactive),20.2% (inactive)
Cc1nnc(C)n1/N=C/c1cccc(Oc2ccccc2)c1,344,-0.6% (inactive),0.1% (inactive),102,-5.9% (inactive),106,-0.462 (inactive),1.6e-05 (inactive),0.00567 (inactive),21.3% (inactive),31.8% (inactive)
COc1ccc(-c2noc(CN3C(=O)c4ccccc4C3=O)n2)cc1,551,8.9% (inactive),4.4% (inactive),90.5,-19.9% (inactive),108,-0.551 (inactive),-4.8e-05 (inactive),0.00296 (inactive),0.341% (inactive),-2.38% (inactive)
O=C(CCCCn1c(=O)[nH]c2ccsc2c1=O)NCc1cccnc1,684,-1% (inactive),5% (inactive),99.7,3.5% (inactive),119,-0.46 (inactive),-5.1e-05 (inactive),0.00456 (inactive),17% (inactive),15.3% (inactive)
Cc1ccc(S(=O)(=O)Cc2ccc(C(=O)NCc3ccc4c(c3)OCO4)o2)cc1,592,-1.9% (inactive),-21.6% (inactive),86.7,-16.5% (inactive),106,-0.454 (inactive),-9.9e-06 (inactive),0.00504 (inactive),9.39% (inactive),14.2% (inactive)
Cc1ccc(C(=O)Nc2ccc3c(c2)OCO3)o1,466,0% (inactive),-13.9% (inactive),106,-17.5% (inactive),121,-0.603 (inactive),-2.2e-05 (inactive),0.00576 (inactive),-40.3% (inactive),-49.6% (inactive)
COC(=O)c1ccccc1NC(=O)c1cc(-c2ccc(OC)c(OC)c2)on1,443,-28.4% (inactive),-3.3% (inactive),104,-29.1% (inactive),111,-0.269 (inactive),-3.4e-05 (inactive),0.00826 (inactive),3.07% (inactive),5.03% (inactive)
O=C(COC(=O)c1cc(S(=O)(=O)N2CCOCC2)ccc1O)NCC1CCCO1 (configuration not stated),426,9.7% (inactive),-4.1% (inactive),88.7,-39.1% (inactive),113,-0.345 (inactive),5.4e-05 (inactive),0.00615 (inactive),15.4% (inactive),24.6% (inactive)
Cc1ccc(S(=O)(=O)N[C@@H](C)C(=O)N2CCC(C(=O)N3CCC[C@H]3C(=O)O)CC2)cc1,361,3.6% (inactive),-14.8% (inactive),102,-59.3% (inactive),129,-0.406 (inactive),7.4e-05 (inactive),0.00591 (inactive),2.84% (inactive),13% (inactive)
O=C(Cn1nnc(-c2cccc(C(F)(F)F)c2)n1)NC(=O)NCc1ccco1,323,19.4% (inactive),-17% (inactive),100,24.1% (inactive),101,-0.44 (inactive),-0.000353 (inactive),0.00673 (inactive),-0.353% (inactive),5.76% (inactive)
CCCc1[nH]nc2c1C(c1cccc(OC(=O)c3ccco3)c1)C(C#N)=C(N)O2 (configuration not stated),687,-27.1% (inactive),-11.9% (inactive),105,35.2% (inactive),96.7,-0.471 (inactive),-8.2e-06 (inactive),0.00951 (inactive),9.57% (inactive),18% (inactive)
Cc1cc(=O)[nH]c2c1cnn2Cc1ccccc1,270,3.9% (inactive),13.6% (inactive),79.2,-37.7% (inactive),104,-0.483 (inactive),-6.1e-05 (inactive),0.00447 (inactive),13.7% (inactive),15.7% (inactive)
Cc1ccccc1NC(=O)C1CCC(C)(C(=O)O)C1(C)C (configuration not stated),485,3.5% (inactive),1.6% (inactive),94.4,-269% (inactive),109,-0.581 (inactive),1.1e-05 (inactive),0.00574 (inactive),-5.54% (inactive),8.98% (inactive)
COc1ccc(OC)c(C2C3=C(CCCC3=O)Nc3c2c(=O)n(C)c(=O)n3C)c1 (configuration not stated),508,1.4% (inactive),4.8% (inactive),89.5,-15.1% (inactive),96.3,-0.547 (inactive),-0.000161 (inactive),0.00407 (inactive),4.02% (inactive),0.406% (inactive)
CCOC(=O)CN(C)Cc1c[nH]c2ccccc12,442,-2.2% (inactive),-15.3% (inactive),93.9,17.6% (inactive),78.5,-0.426 (inactive),-4.3e-05 (inactive),0.00441 (inactive),27.3% (inactive),36.9% (inactive)
Cc1cccc(N(C)C(=O)c2cc3cc4ccc(C)cc4nc3o2)c1,214,-0.3% (inactive),11.5% (inactive),92.4,-24.7% (inactive),109,-0.396 (inactive),-2.9e-05 (inactive),0.00523 (inactive),37.8% (inactive),-34.7% (inactive)
Cc1ccc(NC(=O)CSc2nnc(CSc3nc(C)cc(C)n3)n2Cc2ccco2)c(C)c1,655,1.6% (inactive),1.3% (inactive),79.3,-23.6% (inactive),108,-0.454 (inactive),5.9e-05 (inactive),0.0102 (inactive),-22% (inactive),-4.45% (inactive)
CCCCCCNS(=O)(=O)c1ccc(Cl)s1,579,9.2% (inactive),-1.2% (inactive),102,-52.4% (inactive),89.1,-0.492 (inactive),0.000132 (inactive),0.00433 (inactive),19.6% (inactive),22.4% (inactive)
O=c1c2ccccc2cnn1-c1nc2ccccc2s1,480,-1% (inactive),-5.1% (inactive),98.1,-33.8% (inactive),117,-0.133 (inactive),-1.6e-05 (inactive),0.00555 (inactive),20.5% (inactive),93.6% (active)
O=C(CSc1nnc(Cn2nnc(-c3ccccc3)n2)n1-c1ccccc1)Nc1ccc(F)cc1,626,-9.3% (inactive),-10.3% (inactive),101,-114% (inactive),111,-0.573 (inactive),-6e-05 (inactive),0.00351 (inactive),10.9% (inactive),14.9% (inactive)
Cc1ccc(C2C(C#N)=C(N)Oc3cc4c(cc32)OCO4)cc1 (configuration not stated),373,-5.8% (inactive),32.6% (inactive),69.9,22.1% (inactive),104,-0.541 (inactive),-3.6e-05 (inactive),0.00467 (inactive),24.6% (inactive),45.5% (inactive)
CN1CCN(C(=O)c2ccccc2N(Cc2ccccc2)S(C)(=O)=O)CC1,359,4% (inactive),2.7% (inactive),111,-6% (inactive),110,-0.596 (inactive),-6.8e-05 (inactive),0.00748 (inactive),-0.336% (inactive),4.8% (inactive)
O=c1c2c(nc3nc(CCc4ccccc4)[nH]n13)CCC2,344,6.7% (inactive),-5.3% (inactive),97.5,-59.4% (inactive),105,-0.527 (inactive),-1.7e-05 (inactive),0.00459 (inactive),16.2% (inactive),19.5% (inactive)
CC(=O)CC(=O)Nc1ccccc1NC(C)=O,470,6.5% (inactive),-2.9% (inactive),108,-17.4% (inactive),110,-0.579 (inactive),-2.4e-05 (inactive),0.00558 (inactive),14.2% (inactive),15% (inactive)
O=C(NCCN1CCCC1)C1COc2ccccc2O1 (configuration not stated),511,-0.5% (inactive),-4.3% (inactive),73.8,-28.7% (inactive),100,-0.587 (inactive),-3.1e-05 (inactive),0.0064 (inactive),1.21% (inactive),11.8% (inactive)
